Assay results published in ChEMBL document CHEMBL1255268, “Antimicrobial activities of Ceftaroline and ME1036 tested against clinical strains of community-acquired methicillin-resistant Staphylococcus aureus” (2008).
≈ marks a conversion by molar mass, not a printed value.

Experiments:
Assay type in all cases: functional
[1] = test system: Staphylococcus aureus; test: Antimicrobial activity against community-acquired methicillin resistant Staphylococcus aureus expressing PVL and mec type IV gene by broth microdilution method
Procedure, shortened: (§1)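 Reference broth microdilution MICs per CLSI, with CLSI interpretive criteria (M100-S17) used for susceptible/resistant categories. Panel: 152 CA-MRSA clinical isolates from human infections, collected 2000–2005 at 47 US medical centres. Strains typed by multiplex PCR for SCCmec type (mecA as internal control), with products run on 2% agarose in Tris-acetate-EDTA and stained with ethidium bromide.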

[2] = test system: Staphylococcus aureus; test: Antimicrobial activity against community-acquired methicillin resistant Staphylococcus aureus expressing PVL gene and mec type IV gene assessed as susceptible strains by broth microdilution method; procedure, shortened: as §1
[3] = test system: Staphylococcus aureus; test: Antimicrobial activity against community-acquired methicillin resistant Staphylococcus aureus expressing PVL and mec type IV gene assessed as resistant strains by broth microdilution method; procedure, shortened: as §1

Q: With `C[C@@H](O)[C@H]1C(=O)N2C(C(=O)[O-])=C(c3cn4cnc(C(=O)c5ccc[n+](CC(N)=O)c5)c4s3)[C@H](C)[C@H]12` as the compound, how does the MIC50 [1] read?
A: The MIC50 was 0.12 µg/mL (≈ 0.242 µM).

Q: What about the MIC90 [1] of the same compound?
A: Its MIC90 is 0.25 µg/mL (≈ 0.505 µM).

Q: Which MIC [1] does the source give for `CCCCCCCCCC(=O)N[C@@H](Cc1c[nH]c2ccccc12)C(=O)N[C@H](CC(N)=O)C(=O)N[C@@H](CC(=O)O)C(=O)N[C@@H]1C(=O)NCC(=O)N[C@@H](CCCN)C(=O)N[C@@H](CC(=O)O)C(=O)N[C@H](C)C(=O)N[C@@H](CC(=O)O)C(=O)NCC(=O)N[C@H](CO)C(=O)N[C@@H]([C@H](C)CC(=O)O)C(=O)N[C@@H](CC(=O)c2ccccc2N)C(=O)O[C@@H]1C` here?
A: The MIC was 0.25 µg/mL (≈ 0.154 µM).

Q: And the MIC50 [1]?
A: The MIC50 was 0.25 µg/mL (≈ 0.154 µM).

Q: What about the MIC90 [1] of the same compound?
A: Its MIC90 is 0.5 µg/mL (≈ 0.309 µM).

Q: And the Activity [2]?
A: The Activity was 100%.

Q: And the Activity [3]?
A: Its Activity is 0%.

Q: With `CO/N=C(\C(=O)N[C@@H]1C(=O)N2C(C(=O)O)=C(CSc3nc(=O)c(O)nn3C)CS[C@H]12)c1csc(N)n1` [CEFTRIAXONE] as the compound, how does the MIC50 [1] read?
A: Its MIC50 is 32 µg/mL (≈ 57.7 µM).

Q: And the MIC90 [1]?
A: The MIC90 was over 32 µg/mL.

Q: What about the Activity [2] of the same compound?
A: The Activity was 0%.

Q: And the Activity [3]?
A: The Activity was 98.7%.

Q: What does the source list for `CCC[C@@H]1C[C@@H](C(=O)N[C@@H]([C@H]2O[C@H](SC)[C@H](O)[C@@H](O)[C@H]2O)[C@H](C)Cl)N(C)C1` [CLINDAMYCIN]?
A: MIC [1]: ≤ 0.25 µg/mL; MIC50 [1]: ≤ 0.25 µg/mL; MIC90 [1]: ≤ 0.25 µg/mL; Activity [2]: 100%; Activity [3]: 0%

Q: Which MIC50 [1] does the source give for `CC[C@H]1OC(=O)[C@H](C)[C@@H](O[C@H]2C[C@@](C)(OC)[C@@H](O)[C@H](C)O2)[C@H](C)[C@@H](O[C@@H]2O[C@H](C)C[C@H](N(C)C)[C@H]2O)[C@](C)(O)C[C@@H](C)C(=O)[C@H](C)[C@@H](O)[C@]1(C)O` [ERYTHROMYCIN] here?
A: Its MIC50 is over 8 µg/mL.

Q: What about the MIC90 [1] of the same compound?
A: The MIC90 was over 8 µg/mL.

Q: What about the Activity [2] of the same compound?
A: Its Activity is 1.3%.

Q: And the Activity [3]?
A: Its Activity is 98%.

Q: Which results are given for `C[C@@H](O)[C@H]1C(=O)N2C(C(=O)O)=C(SCCNC=N)C[C@H]12` [IMIPENEM ANHYDROUS]?
A: MIC [1]: ≤ 0.5 µg/mL; MIC50 [1]: ≤ 0.5 µg/mL; MIC90 [1]: ≤ 0.5 µg/mL; Activity [2]: 100%; Activity [3]: 0%

Q: For `C[C@H]1COc2c(N3CCN(C)CC3)c(F)cc3c(=O)c(C(=O)O)cn1c23.C[C@H]1COc2c(N3CCN(C)CC3)c(F)cc3c(=O)c(C(=O)O)cn1c23.O` [LEVOFLOXACIN], which MIC50 [1] is on record?
A: The MIC50 was 0.25 µg/mL.

Q: What about the MIC90 [1] of the same compound?
A: Its MIC90 is 0.5 µg/mL.

Q: And the Activity [2]?
A: The Activity was 92.8%.

Q: What about the Activity [3] of the same compound?
A: The Activity was 7.2%.

Q: `CC(=O)NC[C@H]1CN(c2ccc(N3CCOCC3)c(F)c2)C(=O)O1` [LINEZOLID] was tested. Which MIC50 [1] did it give?
A: Its MIC50 is 2 µg/mL (≈ 5.93 µM).

Q: What about the MIC90 [1] of the same compound?
A: The MIC90 was 2 µg/mL (≈ 5.93 µM).

Q: What about the Activity [2] of the same compound?
A: The Activity was 100%.

Q: Which results are given for `C[C@@H](O)[C@H]1C(=O)N2C(C(=O)O)=C(S[C@@H]3CN[C@H](C(=O)N(C)C)C3)[C@H](C)[C@H]12` [MEROPENEM]?
A: MIC50 [1]: 2 µg/mL (≈ 5.22 µM); MIC90 [1]: 2 µg/mL (≈ 5.22 µM); Activity [2]: 98%; Activity [3]: 0%

Q: With `CN(C)[C@@H]1C(O)=C(C(N)=O)C(=O)[C@@]2(O)C(O)=C3C(=O)c4c(O)cccc4[C@@](C)(O)[C@H]3C[C@@H]12` [TETRACYCLINE] as the compound, how does the MIC [1] read?
A: Its MIC is at most 0.5 µg/mL.

Q: And the MIC50 [1]?
A: Its MIC50 is at most 0.5 µg/mL.

Q: And the MIC90 [1]?
A: Its MIC90 is at most 0.5 µg/mL.

Q: And the Activity [2]?
A: The Activity was 94.7%.

Q: What about the Activity [3] of the same compound?
A: The Activity was 4.6%.

Q: With `CN[C@H](CC(C)C)C(=O)N[C@H]1C(=O)N[C@@H](CC(N)=O)C(=O)N[C@H]2C(=O)N[C@H]3C(=O)N[C@H](C(=O)N[C@H](C(=O)O)c4cc(O)cc(O)c4-c4cc3ccc4O)[C@H](O)c3ccc(c(Cl)c3)Oc3cc2cc(c3O[C@@H]2O[C@H](CO)[C@@H](O)[C@H](O)[C@H]2O[C@H]2C[C@](C)(N)[C@H](O)[C@H](C)O2)Oc2ccc(cc2Cl)[C@H]1O` [VANCOMYCIN] as the compound, how does the MIC50 [1] read?
A: Its MIC50 is 1 µg/mL (≈ 0.69 µM).

Q: What about the MIC90 [1] of the same compound?
A: The MIC90 was 1 µg/mL (≈ 0.69 µM).

Q: And the Activity [2]?
A: Its Activity is 100%.

Q: What about the Activity [3] of the same compound?
A: Its Activity is 0%.
